Consider 15 compounds from PubChem BioAssay.

The source made the active and inactive calls.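 The calls were made as follows, unless noted: active = Her2 level under about 52% in both replicate screens, with viability over 70% of control (limit read from the data); inconclusive = Her2 under the limit in one screen only, or viability under 70%; inactive = Her2 level above the set limit.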

Assay [1] in a line: Her2 expression decrease, cell viability multiplex – SKBR3 breast tumor cells, AlphaScreen, ATP viability, primary screen (AID 461).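 As to Her2 level: lower value means less Her2 protein in the cells.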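 As to viability: percent of carrier control wells set as 100% viability.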 Conditions: SKBR3 Her2 protein level, 18-24 h, measured here: SKBR3 viability, ATP luminescence, at 10 µM.
The target in assay [2] is Receptor tyrosine-protein kinase erbB-2 (Homo sapiens) (UniProt P04626). Described as above. Conditions: 18-24 h, at 10 µM, stronger effect = lower value.
Chain of Receptor tyrosine-protein kinase erbB-2 (Homo sapiens) (P04626 whole entry, looked up): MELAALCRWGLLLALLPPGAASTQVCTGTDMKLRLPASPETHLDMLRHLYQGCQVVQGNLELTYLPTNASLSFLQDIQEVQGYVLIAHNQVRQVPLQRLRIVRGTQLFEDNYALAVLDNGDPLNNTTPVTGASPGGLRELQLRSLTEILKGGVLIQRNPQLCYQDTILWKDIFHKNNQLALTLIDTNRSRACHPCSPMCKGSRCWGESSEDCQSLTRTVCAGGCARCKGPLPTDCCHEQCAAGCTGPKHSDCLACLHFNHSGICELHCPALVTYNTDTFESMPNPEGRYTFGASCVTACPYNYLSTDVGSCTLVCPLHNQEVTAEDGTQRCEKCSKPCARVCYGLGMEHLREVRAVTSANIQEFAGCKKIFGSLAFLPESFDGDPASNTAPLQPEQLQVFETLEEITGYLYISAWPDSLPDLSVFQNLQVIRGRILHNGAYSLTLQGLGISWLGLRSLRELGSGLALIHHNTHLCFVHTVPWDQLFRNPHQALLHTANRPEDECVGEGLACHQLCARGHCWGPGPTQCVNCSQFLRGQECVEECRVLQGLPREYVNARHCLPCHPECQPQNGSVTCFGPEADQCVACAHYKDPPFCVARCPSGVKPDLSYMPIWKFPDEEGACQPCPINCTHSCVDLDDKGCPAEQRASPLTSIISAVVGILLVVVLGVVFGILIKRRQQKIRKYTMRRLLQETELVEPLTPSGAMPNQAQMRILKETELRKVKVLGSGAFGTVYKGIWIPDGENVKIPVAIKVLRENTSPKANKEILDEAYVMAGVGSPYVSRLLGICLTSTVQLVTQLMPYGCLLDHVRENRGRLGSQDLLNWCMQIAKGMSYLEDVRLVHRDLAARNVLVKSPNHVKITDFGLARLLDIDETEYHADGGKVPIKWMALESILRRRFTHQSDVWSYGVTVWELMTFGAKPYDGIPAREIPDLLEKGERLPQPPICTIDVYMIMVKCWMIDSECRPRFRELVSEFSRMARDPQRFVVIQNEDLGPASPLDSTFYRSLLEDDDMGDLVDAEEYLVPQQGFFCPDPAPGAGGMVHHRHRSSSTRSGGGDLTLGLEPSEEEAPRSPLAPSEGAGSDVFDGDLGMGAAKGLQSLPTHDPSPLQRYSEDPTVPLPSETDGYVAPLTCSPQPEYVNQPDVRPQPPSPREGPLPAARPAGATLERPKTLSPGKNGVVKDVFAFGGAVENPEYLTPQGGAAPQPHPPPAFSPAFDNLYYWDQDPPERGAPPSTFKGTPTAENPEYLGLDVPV
Assay [3] in a line: reduced viability of SK-BR-3 breast cancer cells – cell-based, 24 h, human, pilot screen (AID 572;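 active = viability at or below 10% of carrier control in both of two separate runs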;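 also: compound exposure lasted between 18 and 24 h rather than exactly 24 h; 100% = carrier-treated control wells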). Conditions: SK-BR-3 viability, CellTiter-Glo luminescence, at 10 µM, stronger effect = lower value. (Cellular ATP, detected with luciferase, serves as a proxy for viable cell number.)
A short description of assay [4]: HUVEC growth inhibition – cell-based, human, primary screen (AID 575;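 active = viability at or below 30% in both replicate assays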;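 also: 100% = median of untreated cell wells with 0.1% DMSO on each plate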). Conditions: HUVEC proliferation, CellTiter-Glo luminescence, 72 h; at 10 µM; stronger effect = lower value. The method, boiled down: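 Test system – primary HUVEC, no more than 12 passages · Dosing – one dose, 10 µM final, 0.1% DMSO · Times – 72 h treatment at 37 °C · Measured by – ATP-based CellTiter-Glo luminescent read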

Assay [5] can be described thus: H69AR cell proliferation blockers – human, duplicate replicates, primary screen (AID 580;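 active = viability at or under a set limit in both replicates, limit being median viability minus 3 SD, cut at about 48% in these data, passing the limit was not always enough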;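 also: 100% = mean luminescence of untreated wells and 0% = no signal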). Conditions: H69AR lung tumor cells viability, ATP luminescence, 72 h; at 10 µM; stronger effect = lower value.
Assay [6] is described as follows: MRP1 drug-resistance reversers in H69AR cells – cell-based, doxorubicin co-treatment, pilot screen (AID 601;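 active = viability loss from added drug above about 55%, and viability with drug at most 40%, in both replicates, limit read from the data, passing the limit was not always enough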). Conditions: CellTiter-Glo, 72 h, at 10 µM; for differential viability (reversal): stronger effect = higher value.
Assay [7] in a line: yeast transport mutant growth inhibition pilot in 384-well plates, post-Golgi transport modulator project (AID 636; in the data active = inhibition above about 31%). Conditions: absorbance 615 nm, about 18 h, stronger effect = higher value.
Assay [8] is described as follows: growth suppression of yeast trafficking mutant, preliminary HTS, modulators of trafficking downstream of Golgi apparatus project, 1536-format plate, OD 615 nm (AID 637; in the data active = inhibition above about 30%). Conditions: yeast transport mutant growth, absorbance 615 nm, 18 h; stronger effect = higher value.
Where [9] appears, read: H69AR cells + 2 uM doxorubicin, measured here: viability with 2 uM doxorubicin, stronger effect = lower value.
[10] abbreviates: H69AR cells, compound alone cytotoxicity.

A word on the viability: it is a read-out of living cells in per cent, often relative to untreated cells. What is called inhibition is the relative decrease from the control value, in per cent. For `COc1cc(OC)c(-c2nn3c(C4CCCCC4)nnc3s2)cc1OC`, the viability was 102% in assay [1]; 102% (inactive) in assay [3]; 80.8% (inactive) in assay [4]; 77.5% (inactive) in assay [5]; 79.5% in assay [6] (setting [9]); 77.5% in assay [6] (setting [10]). Further, the Her2 level in assay [2] was 116% (inactive). Further, in assay [6] (H69AR cells + 2 uM doxorubicin), the differential viability (reversal) is -2% (inactive). Also, the figures for the inhibition in assay [7] and in assay [8] were -0.52% (inactive) and 2.3% (inactive), respectively.
For the compound `CC1(C)COCN1S(=O)(=O)c1ccc(C(=O)Nc2nnc(-c3ccc(Cl)s3)o2)cc1`, the viability was 70.5% in assay [1]; 70.5% (inactive) in assay [3]; 4.41% (active) in assay [4]; 15% (active) in assay [5]; 33.8% in assay [6] (setting [9]); 15% in assay [6] (setting [10]). In assay [2], the Her2 level is 97% (inactive). In addition, the differential viability (reversal) in assay [6] (H69AR cells + 2 uM doxorubicin) was -18.8% (inactive). The results for the inhibition in assay [7] and in assay [8] were -5.21% (inactive) and -1.43% (inactive), respectively.
For `CN(C)c1nc(N)nc(-c2nc3ccccc3s2)n1`, the viability in assay [1] is 73%; in assay [3], 73% (inactive); in assay [4], 85.1% (inactive); in assay [5], 91.7% (inactive); in assay [6] (setting [9]), 85.3%; in assay [6] (setting [10]) it was 91.7%. In addition, in assay [2], the Her2 level was 89% (inactive). Further, the differential viability (reversal) in assay [6] (H69AR cells + 2 uM doxorubicin) was 6.39% (inactive). Besides, the figures for the inhibition in assay [7] and in assay [8] were -6.62% (inactive) and -1.64% (inactive), respectively.
Turning to `COc1ccccc1NC(=O)c1cc2n(n1)C(C(F)(F)F)CC(c1ccc3c(c1)OCO3)N2` (stereo not given), the viability in assay [1] is 85%; in assay [3], 85% (inactive); in assay [4], 47.7% (inactive); in assay [5] it was 73.3% (inactive); in assay [6] (setting [9]), 87.1%; in assay [6] (setting [10]) it was 73.3%. Further, the Her2 level in assay [2] was 95% (inactive). In addition, the differential viability (reversal) in assay [6] (H69AR cells + 2 uM doxorubicin) is -13.8% (inactive). The inhibition in assay [7] is -4.03% (inactive); in assay [8], -3.33% (inactive).
Take `O=C(CSCc1cccc(F)c1)N1CCN(c2ccccc2)CC1`: the viability in assay [1] was 92%; in assay [3], 92% (inactive); in assay [4], 91% (inactive); in assay [5] it was 101% (inactive); in assay [6] (setting [9]) it was 96%; in assay [6] (setting [10]), 101%. The Her2 level in assay [2] was 93.5% (inactive). Moreover, in assay [6] (H69AR cells + 2 uM doxorubicin), the differential viability (reversal) is 5.28% (inactive). Also, the inhibition was -5% (inactive) in assay [7] and -4.67% (inactive) in assay [8].
With `N#CCc1c(C#N)c(N)nc(N2CCN(S(=O)(=O)c3ccccc3)CC2)c1C#N`, the viability in assay [1] is 74%; in assay [3] it was 74% (inactive); in assay [4], 59% (inactive); in assay [5] it was 77.6% (inactive); in assay [6] (setting [9]), 91.2%; in assay [6] (setting [10]), 77.6%. In assay [2], the Her2 level was 75.5% (inactive). The differential viability (reversal) in assay [6] (H69AR cells + 2 uM doxorubicin) is -13.6% (inactive). For the same compound, the inhibition in assay [7] was -4.46% (inactive); in assay [8], 0.16% (inactive).
For the compound `Cn1c(-c2ccccc2)c(CCO)c2ccccc21`, the viability is 97% in assay [1]; 97% (inactive) in assay [3]; 114% (inactive) in assay [4]; 94.7% (inactive) in assay [5]; 97.4% in assay [6] (setting [9]); 94.7% in assay [6] (setting [10]). In addition, the Her2 level in assay [2] was 78.5% (inactive). Besides, the differential viability (reversal) in assay [6] (H69AR cells + 2 uM doxorubicin) is -2.71% (inactive). In addition, the inhibition was -0.79% (inactive) in assay [7] and -2.9% (inactive) in assay [8].
For the compound `Cn1c(=O)oc2cc(S(=O)(=O)NCCC(=O)N3CCc4ccccc4C3)ccc21`, the viability in assay [1] is 102%; in assay [3] it was 102% (inactive); in assay [4], 96.6% (inactive); in assay [5], 99.3% (inactive); in assay [6] (setting [9]) it was 91.6%; in assay [6] (setting [10]) it was 99.3%. The Her2 level in assay [2] is 87.5% (inactive). The differential viability (reversal) in assay [6] (H69AR cells + 2 uM doxorubicin) was 7.68% (inactive). The figures for the inhibition in assay [7] and in assay [8] were -8.36% (inactive) and 6.19% (inactive), respectively.
Take `COc1ccc(CN(Cc2nc3ccccc3c(=O)[nH]2)C(=O)NC2CCCCC2)cc1`: the viability in assay [1] was 95.5%; in assay [3] it was 95.5% (inactive); in assay [4], 91.4% (inactive); in assay [5] it was 90.2% (inactive); in assay [6] (setting [9]), 89.4%; in assay [6] (setting [10]), 90.2%. In addition, the Her2 level in assay [2] is 71% (inactive). Further, the differential viability (reversal) in assay [6] (H69AR cells + 2 uM doxorubicin) is 0.78% (inactive). In addition, the results for the inhibition in assay [7] and in assay [8] were -4.61% (inactive) and -0.5% (inactive), respectively.
Turning to `COc1ccccc1C(=O)Nc1ccc(N2CCN(S(C)(=O)=O)CC2)cc1`, the viability was 99.5% in assay [1]; 99.5% (inactive) in assay [3]; 144% (inactive) in assay [4]; 97.2% (inactive) in assay [5]; 84.5% in assay [6] (setting [9]); 97.2% in assay [6] (setting [10]). In addition, the Her2 level in assay [2] is 106% (inactive). Also, the differential viability (reversal) in assay [6] (H69AR cells + 2 uM doxorubicin) is 12.7% (inactive). Further, the inhibition in assay [7] is -1.89% (inactive); in assay [8] it was -4% (inactive).
Regarding `O=C(CCn1c(=S)[nH]c2ccccc2c1=O)NCC1CCCO1` (stereo not given), the viability in assay [1] is 118%; in assay [3], 118% (inactive); in assay [4], 111% (inactive); in assay [5], 98.2% (inactive); in assay [6] (setting [9]), 92.2%; in assay [6] (setting [10]), 98.2%. The Her2 level in assay [2] was 100% (inactive). Also, in assay [6] (H69AR cells + 2 uM doxorubicin), the differential viability (reversal) was 6.03% (inactive). In addition, the inhibition in assay [7] was -6.13% (inactive); in assay [8], 0.66% (inactive).
For `CN1C(=O)C(CC(=O)N2CCN(C(c3ccccc3)c3ccccc3)CC2)N(C)C1=O` (stereo not given), the viability was 90.5% in assay [1]; 90.5% (inactive) in assay [3]; 89.1% (inactive) in assay [4]; 81.9% (inactive) in assay [5]; 95.9% in assay [6] (setting [9]); 81.9% in assay [6] (setting [10]). Moreover, the Her2 level in assay [2] is 83% (inactive). In assay [6] (H69AR cells + 2 uM doxorubicin), the differential viability (reversal) was -14% (inactive). Further, the inhibition in assay [7] was 0.26% (inactive); in assay [8], -3.67% (inactive).
In the case of `COc1cc(C(=O)Nc2ccc3c(c2)C(=O)N(CCC(=O)O)C3=O)cc(OC)c1OC`, the viability was 97.5% in assay [1]; 97.5% (inactive) in assay [3]; 98% (inactive) in assay [4]; 106% (inactive) in assay [5]; 100% in assay [6] (setting [9]); 106% in assay [6] (setting [10]). The Her2 level in assay [2] is 83% (inactive). Further, the differential viability (reversal) in assay [6] (H69AR cells + 2 uM doxorubicin) was 5.66% (inactive). The inhibition in assay [7] is -3.42% (inactive); in assay [8], -2.86% (inactive).
Regarding `Cc1ccc(NC(=O)CSc2nnc(CSc3nc(C)cc(C)n3)n2Cc2ccco2)c(C)c1`, the viability in assay [1] was 88%; in assay [3], 88% (inactive); in assay [4] it was 96.9% (inactive); in assay [5] it was 80.8% (inactive); in assay [6] (setting [9]) it was 64.7%; in assay [6] (setting [10]), 80.8%. Also, in assay [2], the Her2 level is 96% (inactive). Besides, the differential viability (reversal) in assay [6] (H69AR cells + 2 uM doxorubicin) was 16.1% (inactive). The inhibition in assay [7] was 0.8% (inactive); in assay [8], -6.72% (inactive).
Take `O=C(COc1ccc(F)cc1Br)N1CCc2ccccc21`: the viability is 97.5% in assay [1]; 97.5% (inactive) in assay [3]; 77.3% (inactive) in assay [4]; 75.3% (inactive) in assay [5]; 81.3% in assay [6] (setting [9]); 75.3% in assay [6] (setting [10]). Besides, the Her2 level in assay [2] is 100% (inactive). The differential viability (reversal) in assay [6] (H69AR cells + 2 uM doxorubicin) is -6% (inactive). The inhibition in assay [7] was -1.43% (inactive); in assay [8], -0.33% (inactive).
